Data as given in the array DNA melting data of Ke et al. (doi:10.1101/2024.01.08.574731).

Tests used:
[1] = folding enthalpy; higher = less favourable; fluorescence melt of hairpins on a sequencing array, two-state fit; details: sodium 0.088 M
How it was run: (§1)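 In 50 mM Na-HEPES pH 8.0 containing 25 mM NaCl, hairpins from the library on a sequenced MiSeq flow cell were imaged for Cy3 fluorescence at 2.5 °C steps up to 60 °C, with Cy3 and quencher oligos annealed. After normalisation to pre-quench Cy3 and to control constructs, two-state fits with bootstrapping gave melting temperature and folding enthalpy. Four replicates were combined by inverse-variance weighting, and fitted temperatures were shifted up by 9.35 °C to match UV melts.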

[2] = melting temperature; fluorescence melt of hairpins on a sequencing array, two-state fit, raised by 9.35 °C to match UV melts; details: sodium 0.088 M
How it was run: as §1

GCGTATGGAAACACACGC ((((.((....)).))))
folding enthalpy [1]: -29 kcal/mol
Tm [2]: 46.3 °C

GCGTATGGAAACGTATGC ((.((.(....).)).))
folding enthalpy [1]: -26.1 kcal/mol
Tm [2]: 34.8 °C

GCGTATTGACGC ((((....))))
folding enthalpy [1]: -13.1 kcal/mol
Tm [2]: 52.9 °C

GCGTCAAACGC ((((...))))
folding enthalpy [1]: -16.7 kcal/mol
Tm [2]: 50.8 °C

GCGTCAATACGC ((((....))))
folding enthalpy [1]: -22.8 kcal/mol
Tm [2]: 51.4 °C

GCGTCACAACGC ((((....))))
folding enthalpy [1]: -27.2 kcal/mol
Tm [2]: 55.2 °C

GCGTCACACGC ((((...))))
folding enthalpy [1]: -23.6 kcal/mol
Tm [2]: 56.2 °C

GCGTCACGAAAGTGTCGC (((.(((....))).)))
folding enthalpy [1]: -42.4 kcal/mol
Tm [2]: 63.4 °C

GCGTCAGGAAACTGACAC (.(((((....))))).)
folding enthalpy [1]: -13.1 kcal/mol
Tm [2]: 43.3 °C

GCGTCAGTACGC ((((....))))
folding enthalpy [1]: -20.1 kcal/mol
Tm [2]: 51.1 °C

GCGTCATACGC ((((...))))
folding enthalpy [1]: -20.1 kcal/mol
Tm [2]: 62.7 °C

GCGTCATGACGC ((((....))))
folding enthalpy [1]: -30.9 kcal/mol
Tm [2]: 61.9 °C

GCGTCCCCACGC ((((....))))
folding enthalpy [1]: -21 kcal/mol
Tm [2]: 51.1 °C

GCGTCCCGACGC ((((....))))
folding enthalpy [1]: -23.3 kcal/mol
Tm [2]: 61 °C

GCGTCCGAAAGGACCCGC ((((((....)))..)))
folding enthalpy [1]: -11.4 kcal/mol
Tm [2]: 44.4 °C

GCGTCCGAAAGGACTCGC ((((((....)))..)))
folding enthalpy [1]: -12.3 kcal/mol
Tm [2]: 51 °C

GCGTCCGCACGC ((((....))))
folding enthalpy [1]: -17.2 kcal/mol
Tm [2]: 52.8 °C

GCGTCCGTACGC ((((....))))
folding enthalpy [1]: -26.8 kcal/mol
Tm [2]: 52.3 °C

GCGTCGCCGAAAGGCCGC (((..(((....))))))
folding enthalpy [1]: -19.3 kcal/mol
Tm [2]: 57.1 °C

GCGTCGCGAAAGCCATGC ((.(.((....)).).))
folding enthalpy [1]: -16.2 kcal/mol
Tm [2]: 41.5 °C

GCGTCGCGAAAGCGCAGC ((..(((....)))..))
folding enthalpy [1]: -19.9 kcal/mol
Tm [2]: 57.5 °C

GCGTCGCGAAAGCGCTGC ((..(((....)))..))
folding enthalpy [1]: -16.3 kcal/mol
Tm [2]: 50.2 °C

GCGTCGCGAAAGCGGGGC ((..(((....)))..))
folding enthalpy [1]: -29 kcal/mol
Tm [2]: 67.4 °C

GCGTCGCGAAAGCTCCGC (((..((....))..)))
folding enthalpy [1]: -21.1 kcal/mol
Tm [2]: 46.8 °C

GCGTCGCGAAAGCTTCGC (((..((....))..)))
folding enthalpy [1]: -19.7 kcal/mol
Tm [2]: 53.5 °C

GCGTCGGGAAACCGGTGC ((..(((....)))..))
folding enthalpy [1]: -21.2 kcal/mol
Tm [2]: 48.7 °C

GCGTCGGGACGC ((((....))))
folding enthalpy [1]: -20.2 kcal/mol
Tm [2]: 66 °C

GCGTCGGTACGC ((((....))))
folding enthalpy [1]: -19.3 kcal/mol
Tm [2]: 52.8 °C

GCGTCGTGACGC ((((....))))
folding enthalpy [1]: -22.7 kcal/mol
Tm [2]: 68.4 °C

GCGTCTAAACGC ((((....))))
folding enthalpy [1]: -23 kcal/mol
Tm [2]: 54.4 °C

GCGTCTCCACGC ((((....))))
folding enthalpy [1]: -21.4 kcal/mol
Tm [2]: 52 °C

GCGTCTGAACGC ((((....))))
folding enthalpy [1]: -25.2 kcal/mol
Tm [2]: 54 °C

GCGTCTGGACGC ((((....))))
folding enthalpy [1]: -34.1 kcal/mol
Tm [2]: 59.8 °C

GCGTGAAGACGC ((((....))))
folding enthalpy [1]: -23 kcal/mol
Tm [2]: 58.3 °C

GCGTGACCGAAAGGTCGC (((..(((....))))))
folding enthalpy [1]: -10.1 kcal/mol
Tm [2]: 51.6 °C

GCGTGAGAAATCACGC ((((((....))))))
folding enthalpy [1]: -29.5 kcal/mol
Tm [2]: 69 °C

GCGTGAGCGAAAGCTCGC (((..(((....))))))
folding enthalpy [1]: -10.4 kcal/mol
Tm [2]: 53 °C

GCGTGAGGACGC ((((....))))
folding enthalpy [1]: -18.9 kcal/mol
Tm [2]: 50.8 °C

GCGTGAGTACGC ((((....))))
folding enthalpy [1]: -19.9 kcal/mol
Tm [2]: 52.5 °C

GCGTGCAGACGC ((((....))))
folding enthalpy [1]: -20.4 kcal/mol
Tm [2]: 62.5 °C

GCGTGCATACGC ((((....))))
folding enthalpy [1]: -24.6 kcal/mol
Tm [2]: 68.7 °C

GCGTGCGAAAGCACACGC ((((((....)))..)))
folding enthalpy [1]: -15 kcal/mol
Tm [2]: 64.5 °C

GCGTGCGAAAGCACCGC ((((((....))).)))
folding enthalpy [1]: -13.8 kcal/mol
Tm [2]: 67.2 °C

GCGTGCGAAAGCATTCGC ((((((....)))..)))
folding enthalpy [1]: -16.8 kcal/mol
Tm [2]: 52.4 °C

GCGTGCGGAAACACACGC (((((.(....).)))))
folding enthalpy [1]: -40.2 kcal/mol
Tm [2]: 58.5 °C

GCGTGCGGACGC ((((....))))
folding enthalpy [1]: -15.6 kcal/mol
Tm [2]: 54.7 °C

GCGTGCTTACGC ((((....))))
folding enthalpy [1]: -16.9 kcal/mol
Tm [2]: 54.9 °C

GCGTGGACGAAAGTCCGC (((..(((....))))))
folding enthalpy [1]: -11.3 kcal/mol
Tm [2]: 52.8 °C

GCGTGGCCACGC ((((....))))
folding enthalpy [1]: -43.9 kcal/mol
Tm [2]: 62.8 °C

GCGTGGCGAAAGCCCTGC ((..(((....)))..))
folding enthalpy [1]: -18.3 kcal/mol
Tm [2]: 47.2 °C

GCGTGGCGAAAGCGAAGC ((.(.((....)).).))
folding enthalpy [1]: -16.9 kcal/mol
Tm [2]: 50.5 °C

GCGTGGCGAAAGCGAGGC ((.(.((....)).).))
folding enthalpy [1]: -16.8 kcal/mol
Tm [2]: 51.1 °C

GCGTGGCGAAAGCGTCGC (((..((....))..)))
folding enthalpy [1]: -22.6 kcal/mol
Tm [2]: 58.7 °C

GCGTGGCGAAAGCTATGC ((.(.((....)).).))
folding enthalpy [1]: -31.4 kcal/mol
Tm [2]: 52.5 °C

GCGTGGGGAAACTCGCGC (((.(.(....).).)))
folding enthalpy [1]: -35.6 kcal/mol
Tm [2]: 54 °C

GCGTGGGGACGC ((((....))))
folding enthalpy [1]: -21.1 kcal/mol
Tm [2]: 52.6 °C

GCGTGGTGACGC ((((....))))
folding enthalpy [1]: -17.3 kcal/mol
Tm [2]: 55.1 °C

GCGTGTCTACGC ((((....))))
folding enthalpy [1]: -25.8 kcal/mol
Tm [2]: 57.8 °C

GCGTGTGCACGC ((((....))))
folding enthalpy [1]: -29.9 kcal/mol
Tm [2]: 57.2 °C

GCGTGTGGAAACACATGC ((.((((....)))).))
folding enthalpy [1]: -42 kcal/mol
Tm [2]: 57.5 °C

GCGTGTTCACGC ((((....))))
folding enthalpy [1]: -29 kcal/mol
Tm [2]: 59.5 °C

GCGTTAAAACGC ((((....))))
folding enthalpy [1]: -21.4 kcal/mol
Tm [2]: 50.3 °C

GCGTTAAACGC ((((...))))
folding enthalpy [1]: -19 kcal/mol
Tm [2]: 50.9 °C

GCGTTACTACGC ((((....))))
folding enthalpy [1]: -26.7 kcal/mol
Tm [2]: 54.8 °C

GCGTTAGAAATAACGC ((((((....))))))
folding enthalpy [1]: -37.8 kcal/mol
Tm [2]: 57.6 °C

GCGTTAGAACGC ((((....))))
folding enthalpy [1]: -20.3 kcal/mol
Tm [2]: 52.8 °C

GCGTTAGGAAACCAACGC (((((.(....).)))))
folding enthalpy [1]: -44.9 kcal/mol
Tm [2]: 49.8 °C

GCGTTAGGAAACTAACGC (((((((....)))))))
folding enthalpy [1]: -50.9 kcal/mol
Tm [2]: 65.8 °C

GCGTTCAAACGC ((((....))))
folding enthalpy [1]: -24.5 kcal/mol
Tm [2]: 53.1 °C

GCGTTCACACGC ((((....))))
folding enthalpy [1]: -22.6 kcal/mol
Tm [2]: 52.8 °C

GCGTTCCACGC ((((...))))
folding enthalpy [1]: -25.3 kcal/mol
Tm [2]: 59.7 °C

GCGTTCGAAAGAAAACGC ((((((....)))..)))
folding enthalpy [1]: -27.3 kcal/mol
Tm [2]: 49 °C

GCGTTCGAAAGAAACCGC ((((((....)))..)))
folding enthalpy [1]: -25.2 kcal/mol
Tm [2]: 36.9 °C

GCGTTCGAAAGAATGCGC ((((((....)))..)))
folding enthalpy [1]: -28.8 kcal/mol
Tm [2]: 57.3 °C

GCGTTGAACGC ((((...))))
folding enthalpy [1]: -18.2 kcal/mol
Tm [2]: 54.1 °C

GCGTTGAGACGC ((((....))))
folding enthalpy [1]: -29.7 kcal/mol
Tm [2]: 56.6 °C

GCGTTGCAACGC ((((....))))
folding enthalpy [1]: -33.5 kcal/mol
Tm [2]: 59 °C

GCGTTGCGAAAGCAGAGC ((..(((....)))..))
folding enthalpy [1]: -35.8 kcal/mol
Tm [2]: 63.4 °C

GCGTTGCGAAAGCCAGGC ((.(.((....)).).))
folding enthalpy [1]: -16.9 kcal/mol
Tm [2]: 40.3 °C

GCGTTGCGAAAGCCGCGC (((..((....))..)))
folding enthalpy [1]: -21.9 kcal/mol
Tm [2]: 63.3 °C

GCGTTGCGAAAGCGCCGC (((..((....))..)))
folding enthalpy [1]: -14.8 kcal/mol
Tm [2]: 58.4 °C

GCGTTGCGAAAGCTAAGC ((.(.((....)).).))
folding enthalpy [1]: -26.9 kcal/mol
Tm [2]: 59.2 °C

GCGTTGCGAAAGCTATGC ((.(.((....)).).))
folding enthalpy [1]: -23.7 kcal/mol
Tm [2]: 48.6 °C

GCGTTGCGAAAGCTGCGC (((..((....))..)))
folding enthalpy [1]: -36.3 kcal/mol
Tm [2]: 65.1 °C

GCGTTGGGAAACCAGTGC ((..(((....)))..))
folding enthalpy [1]: -24.1 kcal/mol
Tm [2]: 36.5 °C

GCGTTGGGAAACCGATGC ((.(.((....)).).))
folding enthalpy [1]: -25.9 kcal/mol
Tm [2]: 44 °C

GCGTTGGGAAACTAACGC (((((.(....).)))))
folding enthalpy [1]: -47.8 kcal/mol
Tm [2]: 55.5 °C

GCGTTTACACGC ((((....))))
folding enthalpy [1]: -23.2 kcal/mol
Tm [2]: 54.3 °C

GCGTTTAGACGC ((((....))))
folding enthalpy [1]: -27.3 kcal/mol
Tm [2]: 54 °C

GCGTTTGAACGC ((((....))))
folding enthalpy [1]: -20.3 kcal/mol
Tm [2]: 56.7 °C

GCGTTTGCACGC ((((....))))
folding enthalpy [1]: -19.1 kcal/mol
Tm [2]: 54.3 °C

GCGTTTGGAAACAAACAC (.(((((....))))).)
folding enthalpy [1]: -12.8 kcal/mol
Tm [2]: 40.6 °C

GCGTTTGGAAACAAGTGC ((..(((....)))..))
folding enthalpy [1]: -15.8 kcal/mol
Tm [2]: 31.4 °C

GCGTTTTACGC ((((...))))
folding enthalpy [1]: -23 kcal/mol
Tm [2]: 60.6 °C

GCGTTTTGACGC ((((....))))
folding enthalpy [1]: -25.2 kcal/mol
Tm [2]: 55.2 °C

GCTAAACCGAAAGGTAGC (((..(((....))))))
folding enthalpy [1]: -26.1 kcal/mol
Tm [2]: 44.5 °C

GCTAAAGAAATTTAGC ((((((....))))))
folding enthalpy [1]: -28.8 kcal/mol
Tm [2]: 41.7 °C

GCTAACCGAAAGGTAGC (((.(((....))))))
folding enthalpy [1]: -31.9 kcal/mol
Tm [2]: 55.3 °C

GCTAACGAAAGTTGCAGC ((((((....)))..)))
folding enthalpy [1]: -15.5 kcal/mol
Tm [2]: 39 °C
